One may read the MIC as the lowest concentration found to suppress growth.

Drawing on ChEMBL document CHEMBL2086318, “Synthesis and in vitro antimycobacterial activity of 2-methoxybenzanilides and their thioxo analogues” (Eur J Med Chem, 2012), this text covers MIC for 13 compounds.

In brackets after ≈: the same amount, converted by molar mass.

Holding throughout (type): functional
The test system of experiment [1] is Mycobacterium kansasii. The experiment can be described thus: Antimycobacterial activity against Mycobacterium kansasii My 6509/96 clinical isolate after 14 days by micromethod. The conditions noted are these: My 6509/96, 336 h.
The test system of experiment [2] is Mycobacterium kansasii. The experiment can be described thus: Antimycobacterial activity against Mycobacterium kansasii My 235/80 after 21 days by micromethod. The conditions noted are these: My 235/80, 504 h.
The subject of experiment [3] is Mycobacterium tuberculosis. Briefly: Antimycobacterial activity against Mycobacterium tuberculosis My 331/88 after 14 days by micromethod. The conditions noted are these: My 331/88, 336 h. The gist of the method:
(§1)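 MIC by micromethod at 37 °C, read after 14 and 21 days. Inocula were M. tuberculosis My 331/88 at 10^-3 dilution and M. avium My 330/88 at 10^-5 dilution. Compounds added in DMSO across 1000, 500, 250, 125, 62.5, 32, 16, 8, 4, 2, 1 and 0.5; isoniazid standard in sterile water. MIC taken as the lowest concentration inhibiting growth.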

The subject of experiment [4] is Mycobacterium kansasii. The experiment can be described thus: Antimycobacterial activity against Mycobacterium kansasii My 235/80 after 14 days by micromethod. The conditions noted are these: My 235/80, 336 h.
Experiment [5] has as its system Mycobacterium avium. Briefly: Antimycobacterial activity against Mycobacterium avium My 330/88 after 14 days by micromethod. The conditions noted are these: My 330/88, 336 h.
Experiment [6] has as its system Mycobacterium kansasii. The experiment can be described thus: Antimycobacterial activity against Mycobacterium kansasii My 6509/96 clinical isolate after 7 days by micromethod. The conditions noted are these: My 6509/96, 168 h.
For experiment [7], the system named is Mycobacterium kansasii. Briefly: Antimycobacterial activity against Mycobacterium kansasii My 235/80 after 7 days by micromethod. The conditions noted are these: My 235/80, 168 h.
Experiment [8] relates to Mycobacterium tuberculosis. Briefly: Antimycobacterial activity against Mycobacterium tuberculosis My 331/88 after 21 days by micromethod. The conditions noted are these: My 331/88, 504 h. The gist of the method: as §1
The subject of experiment [9] is Mycobacterium kansasii. Briefly: Antimycobacterial activity against Mycobacterium kansasii My 6509/96 clinical isolate after 21 days by micromethod. The conditions noted are these: My 6509/96, 504 h.
Experiment [10] relates to Mycobacterium avium. Briefly: Antimycobacterial activity against Mycobacterium avium My 330/88 after 21 days by micromethod. The conditions noted are these: My 330/88, 504 h.

Consider `COc1cc(Cl)ccc1C(=O)Nc1cccc(C(F)(F)F)c1`, for which the MIC in experiment [1] was determined as 125 µM (≈ 41.2 µg/mL); in [2] it was 250 µM (≈ 82.4 µg/mL); in experiment [3], 250 µM (≈ 82.4 µg/mL); in experiment [4], 250 µM (≈ 82.4 µg/mL); in [5], 125 µM (≈ 41.2 µg/mL); in experiment [6], 125 µM (≈ 41.2 µg/mL). Besides, the minimum inhibitory concentration (MIC) came to 125 µM (≈ 41.2 µg/mL) in experiment [7], 250 µM (≈ 82.4 µg/mL) in [8], 125 µM (≈ 41.2 µg/mL) in experiment [9] and 125 µM (≈ 41.2 µg/mL) in experiment [10].
With `COc1cc(Cl)ccc1C(=O)Nc1ccc(Cl)cc1`, the minimal inhibitory concentration (MIC) was 16 µM (≈ 4.74 µg/mL) in experiment [1]; 62.5 µM (≈ 18.5 µg/mL) in experiment [2]; 125 µM (≈ 37 µg/mL) in experiment [3]; 16 µM (≈ 4.74 µg/mL) in [4]; 8 µM (≈ 2.37 µg/mL) in experiment [5]; 8 µM (≈ 2.37 µg/mL) in experiment [6]. The MIC in [7] came to 8 µM (≈ 2.37 µg/mL); in experiment [8], 125 µM (≈ 37 µg/mL); in experiment [9], 62.5 µM (≈ 18.5 µg/mL); in [10], 32 µM (≈ 9.48 µg/mL).
Turning to `COc1ccc(Cl)cc1C(=O)Nc1cccc(Br)c1`, the MIC was 62.5 µM (≈ 21.3 µg/mL) in experiment [1]; 62.5 µM (≈ 21.3 µg/mL) in [2]; 125 µM (≈ 42.6 µg/mL) in [3]; 62.5 µM (≈ 21.3 µg/mL) in experiment [4]; 62.5 µM (≈ 21.3 µg/mL) in experiment [5]; 62.5 µM (≈ 21.3 µg/mL) in [6]. Besides, the MIC in experiment [7] is 62.5 µM (≈ 21.3 µg/mL); in experiment [8] it was 125 µM (≈ 42.6 µg/mL); in experiment [9], 62.5 µM (≈ 21.3 µg/mL); in experiment [10] it was 62.5 µM (≈ 21.3 µg/mL).
Consider `COc1ccc(Cl)cc1C(=O)Nc1ccc(Cl)c(Cl)c1`, for which the minimal inhibitory concentration (MIC) amounted to 125 µM (≈ 41.3 µg/mL) in [1]; 250 µM (≈ 82.6 µg/mL) in experiment [2]; 125 µM (≈ 41.3 µg/mL) in experiment [3]; 250 µM (≈ 82.6 µg/mL) in experiment [4]; 250 µM (≈ 82.6 µg/mL) in [5]; 62.5 µM (≈ 20.7 µg/mL) in [6]. Moreover, the minimum inhibitory concentration (MIC) was 62.5 µM (≈ 20.7 µg/mL) in experiment [7], 125 µM (≈ 41.3 µg/mL) in experiment [8], 125 µM (≈ 41.3 µg/mL) in experiment [9] and 250 µM (≈ 82.6 µg/mL) in [10].
`O=C(Nc1ccc(Cl)cc1)c1cc(Cl)ccc1O`: the minimal inhibitory concentration (MIC) in experiment [2] turned out to be 8 µM (≈ 2.26 µg/mL); in [3], 4 µM (≈ 1.13 µg/mL); in experiment [4], 8 µM (≈ 2.26 µg/mL); in experiment [5] it was 8 µM (≈ 2.26 µg/mL); in [8], 4 µM (≈ 1.13 µg/mL); in experiment [10] it was 8 µM (≈ 2.26 µg/mL).
In the case of `O=C(Nc1ccc(C(F)(F)F)cc1)c1ccc(Cl)cc1O`, the minimum inhibitory concentration (MIC) turned out to be 4 µM (≈ 1.26 µg/mL) in experiment [2]; 4 µM (≈ 1.26 µg/mL) in experiment [3]; 4 µM (≈ 1.26 µg/mL) in [4]; 8 µM (≈ 2.53 µg/mL) in [5]; 4 µM (≈ 1.26 µg/mL) in [8]; 8 µM (≈ 2.53 µg/mL) in experiment [10].
With `COc1ccc(Cl)cc1C(=O)Nc1ccc(Br)cc1`, the minimum inhibitory concentration (MIC) worked out at 62.5 µM (≈ 21.3 µg/mL) in [1]; 62.5 µM (≈ 21.3 µg/mL) in experiment [2]; 16 µM (≈ 5.45 µg/mL) in experiment [3]; 62.5 µM (≈ 21.3 µg/mL) in experiment [4]; 16 µM (≈ 5.45 µg/mL) in experiment [5]; 32 µM (≈ 10.9 µg/mL) in experiment [6]. Also, the minimal inhibitory concentration (MIC) in [7] was 62.5 µM (≈ 21.3 µg/mL); in [8], 16 µM (≈ 5.45 µg/mL); in experiment [9], 62.5 µM (≈ 21.3 µg/mL); in experiment [10], 32 µM (≈ 10.9 µg/mL).
Take `COc1cc(Cl)ccc1C(=S)Nc1cccc([N+](=O)[O-])c1`: the minimal inhibitory concentration (MIC) turned out to be 16 µM (≈ 5.16 µg/mL) in [1]; 62.5 µM (≈ 20.2 µg/mL) in experiment [2]; 8 µM (≈ 2.58 µg/mL) in experiment [3]; 32 µM (≈ 10.3 µg/mL) in experiment [4]; 16 µM (≈ 5.16 µg/mL) in experiment [5]; 8 µM (≈ 2.58 µg/mL) in experiment [6]. The minimal inhibitory concentration (MIC) in [7] turned out to be 32 µM (≈ 10.3 µg/mL); in [8] it was 16 µM (≈ 5.16 µg/mL); in experiment [9], 32 µM (≈ 10.3 µg/mL); in [10] it was 16 µM (≈ 5.16 µg/mL).
Take `COc1ccc(Cl)cc1C(=S)Nc1ccc(Cl)cc1`: the minimal inhibitory concentration (MIC) in [1] was found to be 16 µM (≈ 5 µg/mL); in [2], 62.5 µM (≈ 19.5 µg/mL); in experiment [3], 16 µM (≈ 5 µg/mL); in experiment [4] it was 32 µM (≈ 9.99 µg/mL); in experiment [5], 32 µM (≈ 9.99 µg/mL); in experiment [6] it was 16 µM (≈ 5 µg/mL). The minimum inhibitory concentration (MIC) in [7] came to 8 µM (≈ 2.5 µg/mL); in experiment [8], 16 µM (≈ 5 µg/mL); in [9], 32 µM (≈ 9.99 µg/mL); in experiment [10] it was 32 µM (≈ 9.99 µg/mL).
As to `O=C(Nc1ccc([N+](=O)[O-])cc1)c1cc(Cl)ccc1O`, the MIC turned out to be 4 µM (≈ 1.17 µg/mL) in experiment [2]; 4 µM (≈ 1.17 µg/mL) in experiment [3]; 4 µM (≈ 1.17 µg/mL) in [4]; 8 µM (≈ 2.34 µg/mL) in experiment [5]; 8 µM (≈ 2.34 µg/mL) in experiment [8]; 8 µM (≈ 2.34 µg/mL) in [10].
On to `COc1ccc(Cl)cc1C(=S)Nc1cccc([N+](=O)[O-])c1`, for which the MIC in experiment [1] came to 250 µM (≈ 80.7 µg/mL); in experiment [2], 250 µM (≈ 80.7 µg/mL); in experiment [3], 250 µM (≈ 80.7 µg/mL); in experiment [4] it was 250 µM (≈ 80.7 µg/mL); in experiment [5] it was 250 µM (≈ 80.7 µg/mL); in [6], 62.5 µM (≈ 20.2 µg/mL). Moreover, the minimum inhibitory concentration (MIC) in experiment [7] was found to be 62.5 µM (≈ 20.2 µg/mL); in experiment [8] it was 250 µM (≈ 80.7 µg/mL); in experiment [9], 250 µM (≈ 80.7 µg/mL); in [10], 250 µM (≈ 80.7 µg/mL).
On to `COc1cc(Cl)ccc1C(=S)Nc1ccc([N+](=O)[O-])cc1`, for which the MIC was determined as 16 µM (≈ 5.16 µg/mL) in [1]; 32 µM (≈ 10.3 µg/mL) in experiment [2]; 8 µM (≈ 2.58 µg/mL) in [3]; 32 µM (≈ 10.3 µg/mL) in experiment [4]; 16 µM (≈ 5.16 µg/mL) in experiment [5]; 16 µM (≈ 5.16 µg/mL) in [6]. Further, the minimum inhibitory concentration (MIC) in [7] was found to be 16 µM (≈ 5.16 µg/mL); in experiment [8], 32 µM (≈ 10.3 µg/mL); in experiment [9], 32 µM (≈ 10.3 µg/mL); in [10], 16 µM (≈ 5.16 µg/mL).
Regarding `COc1ccc(Cl)cc1C(=O)Nc1ccc([N+](=O)[O-])cc1`, the minimum inhibitory concentration (MIC) in experiment [1], in [2], in experiment [3], in experiment [4], in experiment [5] and in experiment [6] was 125 µM (≈ 38.3 µg/mL) in each case. Also, the minimum inhibitory concentration (MIC) in [7], in experiment [8], in experiment [9] and in [10] was 125 µM (≈ 38.3 µg/mL) each time.
